Source: PubChem BioAssay (several laboratories)
A selection: hits, their analogues and other compounds. The true share with any hit is near 1.8%.
MBD2 DNA inh = inhibitors of MBD2 binding to methylated DNA, primary screen, biochemical, TR-FRET, DNA-binding domain, human; AID 686964, 2013; actives 0.31% (n = 370,000); MBD2 binding to methylated oligonucleotide; inhibition, % at 4.4 µM; in the data active = inhibition above about 13%
LEDGF integ inh = blockers of LEDGF/p75-dependent integrase strand transfer – biochemical, TR-FRET, high throughput, primary screen; AID 743269, 2014; inhibition, % at 3.7 µM; actives 0.64% (n = 370,000); TR-FRET IN-LEDGF/p75 DNA integration, Eu/Cy5;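 active = inhibition above the screen-wide mean plus 3 SD, cut at about 13% in these data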;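 also: signal is the Cy5 over europium emission ratio at 671 and 618 nm; 0% = plate median of compound wells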
TDP2 absorb = human TDP2 enzyme inhibitors, primary screen, biochemical, epi absorbance, recombinant enzyme. Tyrosyl-DNA phosphodiesterase 2 (Homo sapiens), O95551. T5PNP hydrolysis, p-nitrophenol absorbance 415 nm. inhibition, % at 12.8 µM. actives 0.34% (n = 370,000);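 active = inhibition above the mean of all tested compounds plus 3 SD, set per campaign, cut at about 25% in these data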;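 also: 0% = DMSO with enzyme and 100% = buffer with substrate but no TDP2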
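Incubation: 2 h at 37 °C; Test system: recombinant human TDP2; Quantity: enzyme 120 nM; Read-out basis: percent inhibition; Medium: 50 mM Tris-HCl pH 7.5 with Mg2+, KCl, DTT, BSA; Repeats: single replicate; Compound: 12.8 µM single point, 1% DMSO; Signal: epi absorbance; Reagent: 5 mM T5PNP chromogenic substrate; Benchmarks: no-enzyme high, DMSO-plus-enzyme low.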
CASP6 VEID inh = human caspase-6 inhibitors, primary screen, biochemical, VEID-R110 fluorescence, single point, set 2; purified caspase-6, Z-VEID-R110 cleavage fluorescence; inhibition, % at 12.5 µM; P55212; actives 0.53% (n = 350,000);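 active = mean inhibition across replicates at least about 35%, with every replicate also reaching that limit, limit read from the data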;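 also: 0% = median of neutral control wells and 100% = no fluorescence left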
UHRF1 binding = UHRF1 methylated DNA binding inhibitors, primary screen, counter-screen for MBD2 inhibitor project, biochemical, TR-FRET, human UHRF1, single concentration | UHRF1 binding to methylated oligo | inhibition, % at 4.4 µM | actives 0.75% (n = 370,000); in the data active = inhibition above about 21%;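 also: UHRF1 SRA domain binding a hemimethylated CpG hairpin DNA probe; 0% = median of test compound wells and 100% = reference inhibitor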
NSD2 inh = NSD2 histone methyltransferase inhibitors, primary screen, biochemical, AlphaScreen, single concentration, set 2 | Histone-lysine N-methyltransferase NSD2 (Homo sapiens), O96028 | NSD2 peptide methylation, 120 min | inhibition, % at 12.5 µM | actives 0.54% (n = 310,000) | AID 743445, 2014; in the data active = inhibition above about 50%
Target sequence (O96028 whole entry, looked up): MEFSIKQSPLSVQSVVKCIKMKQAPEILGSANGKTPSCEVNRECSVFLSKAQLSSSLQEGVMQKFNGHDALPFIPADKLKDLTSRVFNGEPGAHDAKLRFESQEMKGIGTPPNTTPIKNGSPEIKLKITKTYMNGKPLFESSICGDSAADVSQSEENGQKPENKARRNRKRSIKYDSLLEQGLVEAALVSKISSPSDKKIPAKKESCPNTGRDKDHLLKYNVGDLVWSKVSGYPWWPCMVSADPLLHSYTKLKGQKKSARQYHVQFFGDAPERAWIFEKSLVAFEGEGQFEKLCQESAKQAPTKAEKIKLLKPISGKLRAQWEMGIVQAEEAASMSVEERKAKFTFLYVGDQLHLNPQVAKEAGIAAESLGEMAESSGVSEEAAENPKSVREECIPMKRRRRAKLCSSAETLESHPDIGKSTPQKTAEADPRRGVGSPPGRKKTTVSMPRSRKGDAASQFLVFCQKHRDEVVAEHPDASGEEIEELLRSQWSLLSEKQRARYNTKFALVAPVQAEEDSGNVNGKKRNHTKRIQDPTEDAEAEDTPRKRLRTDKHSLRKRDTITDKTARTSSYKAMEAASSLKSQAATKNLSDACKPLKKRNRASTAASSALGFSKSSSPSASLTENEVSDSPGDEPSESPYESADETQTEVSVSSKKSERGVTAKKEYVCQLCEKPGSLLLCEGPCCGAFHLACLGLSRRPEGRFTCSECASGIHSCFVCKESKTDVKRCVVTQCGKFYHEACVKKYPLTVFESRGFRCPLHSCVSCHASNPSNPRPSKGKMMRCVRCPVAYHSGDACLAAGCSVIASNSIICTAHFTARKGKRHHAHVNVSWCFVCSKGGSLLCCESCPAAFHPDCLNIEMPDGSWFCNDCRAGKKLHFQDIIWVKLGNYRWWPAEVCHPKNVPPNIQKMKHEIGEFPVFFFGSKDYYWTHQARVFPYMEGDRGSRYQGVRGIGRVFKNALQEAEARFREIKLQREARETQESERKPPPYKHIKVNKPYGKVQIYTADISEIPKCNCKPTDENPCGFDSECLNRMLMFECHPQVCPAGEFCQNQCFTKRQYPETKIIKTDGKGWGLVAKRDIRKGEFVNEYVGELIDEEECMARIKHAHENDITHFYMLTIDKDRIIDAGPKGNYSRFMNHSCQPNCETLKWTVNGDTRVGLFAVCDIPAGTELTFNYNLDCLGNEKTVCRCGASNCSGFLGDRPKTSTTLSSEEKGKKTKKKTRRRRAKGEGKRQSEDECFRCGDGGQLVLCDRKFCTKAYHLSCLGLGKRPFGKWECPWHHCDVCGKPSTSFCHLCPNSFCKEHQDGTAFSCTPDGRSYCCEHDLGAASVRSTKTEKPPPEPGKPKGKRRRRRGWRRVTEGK
The depositor's hits bear a star; / = no result given.

SMILES	MBD2 DNA inh	LEDGF integ inh	TDP2 absorb	CASP6 VEID inh	UHRF1 binding	NSD2 inh
C[C@@H]1CN([C@H](C)CO)S(=O)(=O)c2ccc(-c3ccccc3F)cc2O[C@H]1CN(C)C(=O)C1CC1	/	/	/	1.6	/	/
O=S(=O)(c1ccc2c(c1)OCCO2)N1CCN(S(=O)(=O)c2c(F)cc(F)cc2F)CC1	6.2	6.1	16.9	0.3	28.9*	/
COc1cccc(N(CC(=O)NCCSc2ccccc2)S(C)(=O)=O)c1	-3.2	1.8	1.1	/	4.5	0.0
O=C(O)c1cccc(NS(=O)(=O)c2ccc3nnn(O)c3c2)c1	2.9	2.2	-2.4	/	2.2	27.7
CCC(=O)N(C)C[C@H]1Oc2cc(C#Cc3ccccn3)ccc2S(=O)(=O)N([C@H](C)CO)C[C@H]1C	/	/	/	2.0	/	/
O=C(/C=C\c1ccco1)Oc1cccc2cccnc12	0.1	3.6	-5.0	59.6*	1.2	2.2
CC(NC(=O)C1CCN(S(=O)(=O)c2ccc3nc4c(c(C(=O)O)c3c2)CCCC4)CC1)c1ccccc1 (centres undefined)	-1.4	4.2	1.5	51.9*	-1.6	-0.6
CCOc1ccccc1C1C(C(=O)Nc2ccccc2OC)=C(C)Nc2nc(CCCO)nn21 (centres undefined)	1.5	-3.8	-10.9	1.2	22.2*	/
N#Cc1c(-c2ccco2)nc(SCC(=O)Nc2cccc(Cl)c2)[nH]c1=O	5.1	2.5	7.5	/	3.9	32.9
COCC#Cc1ccc2c(c1)O[C@H](CN(C)C(=O)Nc1ccccc1F)[C@H](C)CN([C@H](C)CO)S2(=O)=O	/	/	/	4.0	/	/
Cc1ccc(Cl)cc1N1CCN(S(=O)(=O)c2ccc3c(c2)NC(=O)C(C)C(=O)N3)CC1 (centres undefined)	-2.0	-0.6	-5.6	-1.9	95.6*	/
C=C(C)CCC(C)N1CCC(n2nccc2NC(=O)CCCc2ccccc2)CC1 (centres undefined)	2.0	1.0	6.3	0.0	20.9*	1.5
COc1ccc(/C=C2\SC(N)=NC2=O)cc1Br	-3.0	-6.5	-5.5	1.7	-4.9	-0.3
C[C@H](CO)N1C[C@H](C)[C@H](CN(C)S(=O)(=O)c2ccc(F)cc2)OCCCC[C@H](C)Oc2ccc(NC(=O)C3CCCCC3)cc2C1=O	/	/	/	1.8	/	/
CC(=O)c1cccc(NC(=O)CN(c2cccc(F)c2)S(C)(=O)=O)c1	2.3	0.2	3.2	/	1.4	/
COc1ccc(/C=C/C(=O)O)cc1S(=O)(=O)NCc1ccccc1	7.7	87.7*	-15.0	5.9	13.4	1.2
CCC(=O)N(C1=C(NC(C)C)C(=O)c2ccccc2C1=O)C(C)C	-5.1	-1.8	2.5	43.7*	7.7	69.7*
CC(=O)c1cnc(-c2cccc(Cl)c2)s1	5.1	-2.0	5.4	3.3	37.2*	-3.3
O=C(Cn1c2ccc(F)cc2c2nc3n(c(=O)c21)CCS3)NC1CCCC1	7.2	-5.2	-9.3	52.3*	7.3	0.1
Cc1nc(SC(C)C(=O)c2c(N)n(C)c(=O)n(C)c2=O)c2c(C)c(C)sc2n1 (centres undefined)	-2.0	1.7	-3.3	49.4*	1.6	-1.1
C[C@@H]1CN([C@@H](C)CO)C(=O)c2cccc(NC(=O)c3ccc(-c4nccs4)cc3)c2O[C@@H]1CN(C)S(=O)(=O)c1cn(C)cn1	/	/	/	2.0	/	/
COc1ccc(/C=C2\SC(=O)N(CC(=O)NCCCn3ccnc3)C2=O)cc1	-0.7	0.9	-13.1	50.1*	-10.2	3.1
COc1ccc(CNC(=O)C2CCN(S(=O)(=O)c3ccc4nc5c(c(C(=O)O)c4c3)CC(C)CC5)CC2)cc1 (centres undefined)	1.4	3.0	-15.4	35.7*	1.8	18.4
Cc1noc(C)c1S(=O)(=O)Nc1ccc2c(c1)C(=O)N([C@@H](C)CO)C[C@H](C)[C@H](CN(C)S(=O)(=O)c1ccc(F)cc1)OCCCC[C@H](C)O2	/	/	/	1.3	/	/
COc1ccc(C2c3ccsc3CCN2C(C)=O)cc1 (centres undefined)	-1.8	-0.2	5.0	0.2	-0.1	5.8
SMILES	MBD2 DNA inh	LEDGF integ inh	TDP2 absorb	CASP6 VEID inh	UHRF1 binding	NSD2 inh
O=C(COc1cccnc1[N+](=O)[O-])Nc1ccc(F)cc1	0.2	-1.5	5.6	-0.2	-1.9	0.0
O=C(CCc1ccc(O)c(O)c1)N/N=C/c1cc2c(cc1[N+](=O)[O-])OCO2	5.0	53.0*	-1.4	20.8	28.0*	17.2
CCOC(=O)c1c(NC(=O)/C=C/C(=O)O)sc(C)c1-c1ccc(C(C)(C)C)cc1	0.3	2.4	0.7	42.3*	2.9	68.9*
CC(Sc1nc2cc([N+](=O)[O-])ccc2n1-c1cccc(C(F)(F)F)c1)C(=O)NC(N)=O (centres undefined)	3.1	2.5	-3.3	5.1	94.6*	-2.8
CC(C)(C)c1csc(NC(=O)Cc2ccc(S(=O)(=O)N3CCOCC3)s2)n1	-2.5	0.6	-3.5	-0.8	76.4*	-2.5
COc1ccccc1CNC(=O)C1CCN(S(=O)(=O)c2ccc3nc4c(c(C(=O)O)c3c2)CCCC4)CC1	0.3	2.4	-8.9	49.9*	0.1	-2.0
Cc1cc(-c2ccc(Cl)cc2)c2cnn(C(C)C)c2n1	-1.6	6.1	-19.5	0.8	3.0	-5.9
COc1ccc(NC(=O)N2CC3(C2)CN(CC2CC2)[C@H](CO)c2c3c3ccc(OC)cc3n2C)cc1	/	/	/	2.2	/	/
C[C@H](CO)N1C[C@H](C)[C@@H](CN(C)Cc2cncnc2)Oc2cc(C3=CCCC3)ccc2S1(=O)=O	/	/	/	-1.4	/	/
COc1cc2c(C(F)(F)F)c(-c3ccsc3)oc(=O)c2cc1OC	7.1	1.4	5.0	0.0	20.8*	/
O=C(Nc1ccccc1F)N[C@H]1CC[C@H](CCNC(=O)C2CCC2)O[C@@H]1CO	/	/	/	0.9	/	/
CCC(=O)NC(NC(=S)Nc1ccccc1Br)C(Cl)(Cl)Cl (centres undefined)	5.1	-1.0	4.5	58.5*	0.3	/
O=C1CC(=O)Nc2cc(S(=O)(=O)NCc3cccs3)ccc2N1	8.6	-0.9	8.2	-3.0	23.6*	2.1
COc1cccc(C#Cc2cnc3c(c2)C(=O)N([C@@H](C)CO)C[C@@H](C)[C@H](CN(C)C(=O)C2CCC2)O3)c1	/	/	/	1.5	/	/
OCc1ccccc1-c1nc(NCc2ccccc2)nc2ccsc12	0.8	0.3	1.2	41.9*	-0.9	-1.1
C/C=C/c1ccccc1[C@@H]1[C@@H](C#N)N(C(C)=O)[C@H]1CO	/	/	/	1.8	/	/
